# Experimental data reported in ChEMBL document CHEMBL2046305, “Discovery of selective menaquinone biosynthesis inhibitors against Mycobacterium tuberculosis” (J Med Chem, 2012).
# Calls of active or inactive are those of the source. The rule behind the calls is not given here.
# Key:
# [1] = system: Escherichia coli; assay: Growth inhibition of Escherichia coli Seattle ATCC 25922 at 5 to 10 ug/ml by microplate alamar blue assay in presence of 50 uM VK2; assay type: functional, organism-based
# Outline: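 E. coli grown with inhibitor under anaerobic conditions; rescue tested by supplementing with menaquinone (VK2, 50 μM).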
# [2] = system: Staphylococcus aureus; assay: Antibacterial activity against Staphylococcus aureus Seattle 1945 ATCC 25923 by agar plate diffusion method; assay type: functional
# [3] = system: Mycobacterium tuberculosis; assay: Antibacterial activity against non-replicating Mycobacterium tuberculosis H37Rv ATCC 27294 by low oxygen recovery assay; assay type: functional
# [4] = system: Mycobacterium tuberculosis; assay: Inhibition of Mycobacterium tuberculosis MenA using [3H]farnesyl and DHNA as substrate at 100 uM after 2 hrs
# Outline: (§1)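 Membrane fraction from mid-log cultures in 7H9/OADC, washed in saline, sonicated in MOPS pH 8/sucrose/MgCl2/2-mercaptoethanol buffer, spun 15,000 g then 200,000 g; the fraction was the enzyme source. DHNA (500 μM stock), MgCl2, 0.1% CHAPS, Tris pH 8, farnesyl diphosphate (200 μM stock) and inhibitor, 2 h at 37 °C. Quenched with 0.1 M AcOH/MeOH, extracted with hexanes, DMMK measured.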
# [5] = system: Escherichia coli; assay: Growth inhibition of Escherichia coli Seattle ATCC 25922 at 5 to 10 ug/ml by microplate alamar blue assay; assay type: functional, organism-based
# [6] = system: Mycobacterium tuberculosis; assay: Antibacterial activity against Mycobacterium tuberculosis H37Rv ATCC 27294 by microplate alamar blue assay; assay type: functional
# Outline: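 Colorimetric microplate assay run under aerobic conditions; growth scored by the colour change of resazurin. Compounds showing at least 90% inhibition in a preliminary screen were retested at lower concentrations to give the MIC.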
# [7] = Inhibition of Mycobacterium tuberculosis MenA using [3H]farnesyl and DHNA as substrate after 2 hrs; outline: as §1
# [8] = system: Staphylococcus aureus; assay: Inhibition of Staphylococcus aureus MenA using [3H]farnesyl and DHNA as substrate at 100 uM after 2 hrs; outline: as §1
# [9] = system: Staphylococcus aureus; assay: Bactericidal activity against Staphylococcus aureus; assay type: functional
# [10] = system: Mycobacterium tuberculosis; assay: Bactericidal activity against Mycobacterium tuberculosis; assay type: functional
Compound,growth inhibition (GI) [1],MIC [2] [µg/mL],MIC [3] [µg/mL],inhibition [4],growth inhibition (GI) [5],MIC [6] [µg/mL],IC50 [7] [µM],inhibition [8],MIC [9] [µg/mL],MIC [10] [µg/mL]
CCCCCCC[C@H](O)c1cccc(CN2CCC(COc3ccc(C(=O)c4ccc(Cl)cc4)c(Cl)c3)CC2)c1,inactive,> 60,1.88,Active,Active,12.5,15,inactive,–,–
CCCCCCC[C@@H](OC(N)=O)c1cccc(CN2CCC(COc3ccc(C(=O)c4ccc(Cl)cc4)c(Cl)c3)CC2)c1,inactive,> 60,4.93,Active,Active,12.5,20,inactive,–,–
CCCCCC[C@H](O)CN1CCC(COc2cccc(C(=O)c3ccc(Cl)cc3)c2)CC1,inactive,> 60,4.91,Active,Active,12.5,16,inactive,–,–
CC(C)=CC(O)C/C(C)=C/CC/C(C)=C/Cc1c(C)n(O)c2ccccc2c1=O (stereo not given) [AURACHIN RE],–,–,–,–,–,–,–,–,3.1,25
CCCC[C@H](O)CN1CCC(COc2cccc(C(=O)c3ccc(Cl)cc3)c2)CC1,inactive,> 60,5.59,Active,Active,12.5,7.5,inactive,–,–
CCCCCC[C@@H](O)CN1CCC(COc2ccc(C(=O)c3ccc(Cl)cc3)c(Cl)c2)CC1,inactive,> 60,5.2,Active,Active,6.25,9.5,inactive,–,–
CCCCCC[C@@H](CN1CCC(COc2cccc(C(=O)c3ccc(Cl)cc3)c2)CC1)OC(N)=O,inactive,> 60,2.94,Active,Active,12.5,9,inactive,–,–
CCCCCC[C@@H](O)CN1CCC(COc2cccc(C(=O)c3ccc(Cl)cc3)c2)CC1,inactive,> 60,5.59,Active,Active,6.2,9,inactive,–,–
CCCCCC[C@@H](CN1CCC(COc2ccc(/C(=N\OC)c3ccc(Cl)cc3)c(Cl)c2)CC1)OC(N)=O,inactive,> 60,1.4,Active,Active,1.5,1.5,inactive,–,–
CCCCCCC[C@@H](OC(N)=O)c1cccc(CN2CCC(COc3cccc(C(=O)c4ccc(Cl)cc4)c3)CC2)c1,inactive,> 60,4.93,Active,Active,12.5,15,inactive,–,–
CCCCCCC[C@H](OC(N)=O)c1cccc(CN2CCC(COc3ccc(C(=O)c4ccc(Cl)cc4)c(Cl)c3)CC2)c1,inactive,> 60,2.93,Active,Active,12.5,20,inactive,–,–
COc1ccc(CCN[C@H](CO)c2cccc(COc3cccc(C(=O)c4ccc(Cl)cc4)c3)c2)cc1,inactive,> 60,3,Active,Active,12.5,17,inactive,–,–
CCCC[C@@H](O)CN1CCC(COc2cccc(C(=O)c3ccc(Cl)cc3)c2)CC1,inactive,> 60,4.91,Active,Active,6.2,17,inactive,–,–
CCCCCCC[C@@H](O)c1cccc(CN2CCC(COc3ccc(C(=O)c4ccc(Cl)cc4)c(Cl)c3)CC2)c1,inactive,> 60,1.46,Active,Active,12.5,15,inactive,–,–
COc1ccc(CCN[C@@H](CO)c2cccc(COc3cccc(C(=O)c4ccc(Cl)cc4)c3)c2)cc1,inactive,> 60,3,Active,Active,12.5,14,inactive,–,–
CCCCCC[C@H](O)CN1CCC(COc2ccc(C(=O)c3ccc(Cl)cc3)c(Cl)c2)CC1,inactive,> 60,1.43,Active,Active,1.5,3.5,inactive,–,–

Compound,growth inhibition (GI) [1],MIC [2] [µg/mL],MIC [3] [µg/mL],inhibition [4],growth inhibition (GI) [5],MIC [6] [µg/mL],IC50 [7] [µM],inhibition [8],MIC [9] [µg/mL],MIC [10] [µg/mL]
O=C(c1ccc(Cl)cc1)c1ccc(OCc2cccc(CN3CCC(N4CCCCC4)CC3)c2)cc1Cl,–,–,–,–,–,–,–,–,15.5,8
O=C(c1ccc(Cl)cc1)c1ccc(OC/C=C/COCCCNCCc2ccc(F)cc2)cc1Cl,–,–,–,–,–,–,–,–,0.5,8
CCCCCCC[C@@H](O)c1cccc(CN2CCC(COc3ccc(/C(=N\OC)c4ccc(Cl)cc4)c(Cl)c3)CC2)c1,inactive,> 60,5.54,Active,Active,12.5,15,inactive,–,–
CCCCCCC[C@H](O)c1cccc(CN2CCC(COc3cccc(C(=O)c4ccc(Cl)cc4)c3)CC2)c1,inactive,> 60,1.88,Active,Active,12.5,25,inactive,–,–
C=CCN(C)CCCCCCCCOc1ccc(C(=O)c2ccc(Cl)cc2)c(Cl)c1,–,–,–,–,–,–,–,–,15.5,0.5
CCCC[C@@H](O)CN1CCC(COc2ccc(C(=O)c3ccc(Cl)cc3)c(Cl)c2)CC1,inactive,> 60,2.85,Active,Active,6.25,7.5,inactive,–,–
CCCCCCC[C@H](O)c1cccc(CN2CCC(COc3ccc(/C(=N\OC)c4ccc(Cl)cc4)c(Cl)c3)CC2)c1,inactive,> 60,5.54,Active,Active,12.5,20,inactive,–,–
COc1ccc(CCNCCCOCCCCOc2ccc(C(=O)c3ccc(Cl)cc3)c(Cl)c2)cc1,–,–,–,–,–,–,–,–,0.5,15.5
CCCCCCC[C@@H](O)c1cccc(CN2CCC(COc3cccc(/C(=N\OC)c4ccc(Cl)cc4)c3)CC2)c1,inactive,> 60,1.43,Active,Active,6.25,15,inactive,–,–
CCCC[C@H](O)CN1CCC(COc2ccc(C(=O)c3ccc(Cl)cc3)c(Cl)c2)CC1,inactive,> 60,1.43,Active,Active,1.5,4.5,inactive,–,–
CCCCCCC[C@@H](O)c1cccc(CN2CCC(COc3cccc(C(=O)c4ccc(Cl)cc4)c3)CC2)c1,inactive,> 60,1.46,Active,Active,12.5,20,inactive,–,–
CO[C@H]1/C=C/O[C@@]2(C)Oc3c(C)c(O)c4c(O)c(c(/C=N/N5CCN(C)CC5)c(O)c4c3C2=O)NC(=O)/C(C)=C\C=C\[C@H](C)[C@H](O)[C@@H](C)[C@@H](O)[C@@H](C)[C@H](OC(C)=O)[C@@H]1C [RIFAMPIN],–,–,–,–,–,0.07,–,–,–,–
CCCCC(CN1CCC(COc2ccc(C(=O)c3ccc(Cl)cc3)c(Cl)c2)CC1)OC(N)=O (racemic),inactive,> 60,2.83,Active,Active,3.25,7.5,inactive,–,–
NNC(=O)c1ccncc1 [ISONIAZID],–,–,> 128,–,–,0.03,–,–,–,–
CCCCCCC[C@H](OC(N)=O)c1cccc(CN2CCC(COc3cccc(C(=O)c4ccc(Cl)cc4)c3)CC2)c1,inactive,> 60,4.93,Active,Active,12.5,20,inactive,–,–
